These results are taken from article PMC5885750 (Bioorganic & medicinal chemistry letters, 2018).

Test [1] has as its target T1, Heptosyltransferase I (HepI) (Escherichia coli, UniProt P24173). The experiment in a line: Kinetic characterization of inhibition mechanism. The test is classed as biochemical. The procedure, abridged:
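Rates at rising inhibitor levels fitted to a mixed (noncompetitive) equation with Ks, Ki and α. α marks preference for free enzyme (>1), ternary complex (<1) or neither (=1). It is judged from whether Km rises, falls or stays unchanged as inhibitor increases. ODLA acceptor was varied in the ODLA series.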

Test [2] concerns the target T1, Heptosyltransferase I (HepI). Nature of the test: Inhibition of HepI catalysis with substrates ODLA and ADP-Heptose. Format: biochemical.

T1 sequence (P24173 whole entry): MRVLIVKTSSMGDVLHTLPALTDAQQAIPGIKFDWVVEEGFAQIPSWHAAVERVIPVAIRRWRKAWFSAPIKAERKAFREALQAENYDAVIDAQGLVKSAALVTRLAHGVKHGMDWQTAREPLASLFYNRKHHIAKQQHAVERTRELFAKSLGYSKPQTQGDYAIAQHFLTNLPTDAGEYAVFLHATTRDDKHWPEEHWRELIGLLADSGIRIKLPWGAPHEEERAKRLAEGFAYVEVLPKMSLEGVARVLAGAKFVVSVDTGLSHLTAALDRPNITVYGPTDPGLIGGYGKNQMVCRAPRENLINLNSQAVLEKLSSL

`CCCC/C=C/CO[C@@H]1O[C@H](CO)[C@@H](O)[C@H](O)[C@H]1O` [Compound 7, hexene-β-D-glucopyranoside]: the figures for the “kcat ADP-Heptose” value in test [1] ([Inhibitor] 10 μM), in test [1] ([Inhibitor] 100 μM) and in test [1] ([Inhibitor] 1000 μM) were 2.8 ± 0.3 s⁻¹, 1.6 ± 0.1 s⁻¹ and 0.76 ± 0.08 s⁻¹, respectively. Also, the “kcat ODLA” value in test [1] ([Inhibitor] 10 μM) was determined as 1.4 ± 0.03 s⁻¹; in test [1] ([Inhibitor] 100 μM), 1.3 ± 0.004 s⁻¹; in test [1] ([Inhibitor] 1000 μM) it was 0.9 ± 0.2 s⁻¹. The “type of inhibition against ODLA” value in test [1] (acceptor substrate ODLA varied) is reported as “uncompetitive inhibition”. The “α (preference for free enzyme or ES complex)” value in test [1] (against ADP-Heptose, α<1 = prefers ES complex) is less than 1. The “type of inhibition against ADP-Heptose” value in test [1] (donor substrate ADP-Heptose varied) is reported as “noncompetitive (mixed-competitive) inhibition”.
Regarding `CCCCCCCCO[C@@H]1O[C@H](CO)[C@@H](O)[C@H](O)[C@H]1O` [n-Octyl-β-D-glucopyranoside], in test [2], the “inhibition of HepI activity (in words)” value is recorded as “small degree of inhibition”.
